Usually pIC50 stands for the negative decadic logarithm of the IC50, by convention in mol/L. A low value points to a high IC50.

One experiment relates to MCF7. As to the kind of experiment: Cytotoxicity against human MCF7 cells. The class given is functional, cell-based. The gist of the method: (§1)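 SRB assay. 5000 cells/well were seeded in medium with 10% serum and left 18-20 h at 5% CO2 to adhere. Final compound 0 to 100 μM for 48 h at 37 °C; DMSO vehicle, doxorubicin positive control. Cells fixed in 10% TCA 1 h at 4 °C, stained 30 min with 0.057% SRB, washed with 1% acetic acid. Dye solubilised in 10 mM Tris base, A510 read, IC50 derived.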

Experiment [1] relates to DU-145. Briefly: Cytotoxicity against human DU145 cells. The class given is functional, cell-based. A digest of the protocol: as §1
The next experiment has as its system HeLa. Briefly: Cytotoxicity against human HeLa cells. The class given is functional, cell-based. The gist of the method: as §1
Another experiment has as its system A549. As to the kind of experiment: Cytotoxicity against human A549 cells. The class given is functional, cell-based. A digest of the protocol: as §1
In experiment [2] the test system is DU-145. Briefly: Cell cycle arrest in human DU145 cells assessed as accumulation at G0/G1 phase at 5 uM after 48 hrs by propidium iodide staining-based flow cytometric analysis (reference value: 70.54%). The class given is functional.
Experiment [3] deals with DU-145. Briefly: Induction of apoptosis in human DU145 cells assessed as caspase-9 activation using Ac-LEHD-AFC as substrate after 48 hrs by fluorometric analysis. The class given is functional, cell-based. The gist of the method: (§2)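 DU145 exposed to several concentrations for 48 h; DMSO negative, doxorubicin positive control. Cells lysed in 50 mM HEPES, 5 mM CHAPS, 5 mM DTT, pH 7.5. Lysate incubated with substrate in 20 mM HEPES pH 7.5, 0.1% CHAPS, 2 mM EDTA, 5 mM DTT for 2 h at 37 °C. AMC read at ex/em 380/460 nm (caspase-3), AFC at 400/505 nm (caspase-9). Values normalised to Bradford protein and expressed relative to DMSO; triplicates, means.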

The subject of experiment [4] is DU-145. As to the kind of experiment: Cytotoxicity against human DU145 cells assessed as change in cell morphology at 5 to 25 uM after 48 hrs by microscopic analysis. The class given is functional, cell-based. A digest of the protocol:
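DU145 cells seeded in 24-well plates and left 18-20 h, then exposed to increasing concentrations for 48 h with a DMSO comparison. Morphology examined and imaged by light microscopy.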

For experiment [5], the system named is DU-145. Briefly: Cell cycle arrest in human DU145 cells assessed as accumulation at G0/G1 phase at 25 uM after 48 hrs by propidium iodide staining-based flow cytometric analysis (reference value: 70.54%). The class given is functional. For orientation: Flow cytometry measures light scatter and fluorescence of single cells or particles in a stream.
Experiment [6] has as its system DU-145. As to the kind of experiment: Cell cycle arrest in human DU145 cells assessed as accumulation at G2/M phase at 15 uM after 48 hrs by propidium iodide staining-based flow cytometric analysis (reference value: 23.09%). The experiment is classed as functional.
In experiment [7] the test system is DU-145. As to the kind of experiment: Cell cycle arrest in human DU145 cells assessed as accumulation at S phase at 20 uM after 48 hrs by propidium iodide staining-based flow cytometric analysis (reference value: 5.77%). The class given is functional.
Experiment [8] deals with DU-145. Briefly: Cell cycle arrest in human DU145 cells assessed as accumulation at S phase at 25 uM after 48 hrs by propidium iodide staining-based flow cytometric analysis (reference value: 5.77%). The class given is functional.
In experiment [9] the test system is DU-145. As to the kind of experiment: Cell cycle arrest in human DU145 cells assessed as accumulation at G2/M phase at 20 uM after 48 hrs by propidium iodide staining-based flow cytometric analysis (reference value: 23.09%). The class given is functional.
Experiment [10] has as its system DU-145. As to the kind of experiment: Cell cycle arrest in human DU145 cells assessed as accumulation at G2/M phase at 5 uM after 48 hrs by propidium iodide staining-based flow cytometric analysis (reference value: 23.09%). The experiment is classed as functional.
Experiment [11] relates to DU-145. Briefly: Induction of senescence in human DU145 cells at 5 to 25 uM after 48 hrs by SA-beta-gal staining-based microscopic analysis. The experiment is classed as functional, cell-based. A digest of the protocol:
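DU145 in 24-well plates treated for 48 h. Cells washed with PBS and fixed 5 min at room temperature in 2% formaldehyde/0.2% glutaraldehyde. Stained overnight at 37 °C in 40 mM citric acid/Na phosphate (pH 6.0), 5 mM each ferro- and ferricyanide, 150 mM NaCl, 2 mM MgCl2, 1 mg/ml X-gal. Positive cells observed and photographed by microscopy.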

In experiment [12] the test system is DU-145. As to the kind of experiment: Cell cycle arrest in human DU145 cells assessed as accumulation at G2/M phase at 10 uM after 48 hrs by propidium iodide staining-based flow cytometric analysis (reference value: 23.09%). The class given is functional.
Experiment [13] relates to DU-145. Briefly: Induction of apoptosis in human DU145 cells assessed as caspase-3 activation using Ac-DEVD-AMC as substrate after 48 hrs by fluorometric analysis. The experiment is classed as functional, cell-based. A digest of the protocol:
as §2

The subject of experiment [14] is DU-145. As to the kind of experiment: Cell cycle arrest in human DU145 cells assessed as accumulation at S phase at 15 uM after 48 hrs by propidium iodide staining-based flow cytometric analysis (reference value: 5.77%). The class given is functional.
In experiment [15] the test system is DU-145. Briefly: Cell cycle arrest in human DU145 cells assessed as accumulation at G0/G1 phase at 20 uM after 48 hrs by propidium iodide staining-based flow cytometric analysis (reference value: 70.54%). The experiment is classed as functional.
The test system of experiment [16] is DU-145. Briefly: Cell cycle arrest in human DU145 cells assessed as accumulation at S phase at 10 uM after 48 hrs by propidium iodide staining-based flow cytometric analysis (reference value: 5.77%). The class given is functional.
For experiment [17], the system named is DU-145. As to the kind of experiment: Cell cycle arrest in human DU145 cells assessed as accumulation at G0/G1 phase at 10 uM after 48 hrs by propidium iodide staining-based flow cytometric analysis (reference value: 70.54%). The class given is functional.
For experiment [18], the system named is DU-145. Briefly: Cell cycle arrest in human DU145 cells assessed as accumulation at S phase at 5 uM after 48 hrs by propidium iodide staining-based flow cytometric analysis (reference value: 5.77%). The experiment is classed as functional.
For experiment [19], the system named is DU-145. Briefly: Cell cycle arrest in human DU145 cells assessed as accumulation at G0/G1 phase at 15 uM after 48 hrs by propidium iodide staining-based flow cytometric analysis (reference value: 70.54%). The experiment is classed as functional.
Experiment [20] relates to DU-145. As to the kind of experiment: Induction of apoptosis in human DU145 cells assessed as change in mitochondrial membrane potential at 8.5 to 20 uM after 24 hrs by JC-1 dye-based assay. The experiment is classed as functional, cell-based. The gist of the method: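 DU145 seeded in 24-well plates and left 18 h at 37 °C, 5% CO2, then treated for 24 h, DMSO control. Stained with JC-1 working solution (stock mixed 1:1 with growth medium) for 20 min at 37 °C. Washed twice with medium, then red (aggregate) versus green (monomer) fluorescence viewed by microscopy.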

Experiment [21] has as its system DU-145. As to the kind of experiment: Cell cycle arrest in human DU145 cells assessed as accumulation at G2/M phase at 25 uM after 48 hrs by propidium iodide staining-based flow cytometric analysis (reference value: 23.09%). The experiment is classed as functional.
Experiment [22] has as its system DU-145. Briefly: Cytotoxicity against human DU145 cells assessed as inhibition of colony formation on soft agar media after 9 days by crystal violet staining-based microscopic analysis. The experiment is classed as functional, cell-based. A digest of the protocol:
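Soft agar assay. Base layer was 0.5% agar in growth medium with 10% serum. On top, 2.5×10^4 DU145 cells were set in 0.35% agar containing compound (0–25 μM). Medium plus compound replenished every 3 days for 9 days. Stained with 0.005% crystal violet, then colonies photographed and counted under a microscope.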

pIC50: −log10 of the molar value. Activity calls are given as the source filed them. The calls are words filed in the database; no cut-off is given here.

In the case of `C=C[C@H]1OC(=O)N(c2ccc(N3CCOCC3)c(F)c2)[C@@H]1c1ccc(OC)cc1`, the pIC50 in the experiment with MCF7 was 4.16; in the experiment with DU-145 [1] it was 4.32; in the experiment on HeLa, 4.31; with A549 it was 4.61.
With `COc1ccc([C@@H]2[C@@H](COC(=O)c3ccccc3)OC(=O)N2c2ccc(N3CCOCC3)c(F)c2)cc1`, the pIC50 was 4.13 in the experiment with MCF7, 4.68 with DU-145 [1], 4.24 in the experiment with HeLa and 4.62 in the experiment with A549.
Turning to `COc1ccc([C@@H]2[C@H](CO)OC(=O)N2c2ccc(N3CCOCC3)c(F)c2)cc1`, the pIC50 in the experiment with MCF7 is 4.44; in the experiment on DU-145 [1], 4.41; with HeLa, 4.45; with A549 it was 4.36.
For `COc1ccc([C@@H]2[C@@H](CCO)OC(=O)N2c2ccc(N3CCOCC3)c(F)c2)cc1`, in that order: under 4.00, 4.16, 4.36 and 4.52.
Regarding `C=C[C@H]1OC(=O)N[C@@H]1c1ccc(OC)cc1`, the pIC50 in the experiment on MCF7 is under 4.00; with DU-145 [1], 4.48; in the experiment with HeLa, 4.40; in the experiment with A549 it was 4.67.
As for `COc1ccc([C@@H]2[C@@H](CN)OC(=O)N2c2ccc(N3CCOCC3)c(F)c2)cc1`, the pIC50 in the experiment with MCF7 is under 4.00; with DU-145 [1], 4.48; in the experiment with HeLa, under 4.00; in the experiment with A549, 4.67.
Consider `C=CC(=O)OCCC(=O)OC[C@@H]1OC(=O)N(c2ccc(N3CCOCC3)c(F)c2)[C@@H]1c1ccc(OC)cc1`, for which the pIC50 was 4.21 in the experiment on MCF7, 4.50 in the experiment on DU-145 [1], 4.54 in the experiment on HeLa and 4.37 in the experiment on A549.
As to `C=CC(=O)OCCC(=O)OC[C@H]1OC(=O)N(c2ccc(N3CCOCC3)c(F)c2)[C@@H]1c1ccc(OC)cc1`, the pIC50 is 4.42 in the experiment with MCF7, 5.06 in the experiment on DU-145 [1], 4.37 in the experiment on HeLa and 4.85 in the experiment with A549.
`CC[C@H]1OC(=O)N(c2ccc(N3CCOCC3)c(F)c2)[C@@H]1c1ccc(OC)cc1`: the Activity in the experiment on DU-145 [2] is 75.65%; in the experiment with DU-145 [3], “Dose-dependent effect”; in the experiment with DU-145 [5], 91.11%; with DU-145 [6] it was 16.7%; in the experiment with DU-145 [7] it was 1.93%; in the experiment on DU-145 [8], 0.79%. Further, the Activity was 16.19% with DU-145 [9]; 19.45% in the experiment with DU-145 [10]; 20.49% with DU-145 [12]; “Dose-dependent effect” in the experiment with DU-145 [13]; 3.56% with DU-145 [14]; 80.5% with DU-145 [15]. The Activity with DU-145 [16] amounted to 3.85%; in the experiment with DU-145 [17], 75.29%; in the experiment on DU-145 [18], 4.61%; in the experiment on DU-145 [19], 79.14%; with DU-145 [21] it was 6.54%. For the same molecule, the pIC50 in the experiment with MCF7 is under 4.00; with DU-145 [1], 5.02; in the experiment with HeLa, 4.63; in the experiment on A549, 4.87. For the same molecule, the outcome with DU-145 [4], in the experiment on DU-145 [11] and in the experiment on DU-145 [20] was Active. Also, in the experiment on DU-145 [22], the inhibition result was “Dose-dependent effect”.
With `COc1ccc([C@@H]2[C@@H](CO)OC(=O)N2c2ccc(N3CCOCC3)c(F)c2)cc1`, the pIC50 in the experiment on MCF7 was under 4.00; in the experiment on DU-145 [1] it was 4.60; with HeLa it was 4.06; in the experiment with A549, 4.61.
In the case of `COc1ccc([C@H]2NC(=O)O[C@@H]2CO)cc1`, the pIC50 was under 4.00 with MCF7, 4.39 in the experiment on DU-145 [1], 4.25 with HeLa and 4.51 with A549.
The corresponding values for `COc1ccc([C@@H]2[C@@H](CNC(C)=O)OC(=O)N2c2ccc(N3CCOCC3)c(F)c2)cc1` are under 4.00, 4.57, 4.29 and 4.26.
With `COc1ccc([C@H]2NC(=O)O[C@H]2CO)cc1`, the pIC50 was 4.08 with MCF7, 4.33 with DU-145 [1], 4.58 in the experiment with HeLa and 4.59 with A549.
`COc1cccc2c1C(=O)c1c(O)c3c(c(O)c1C2=O)C[C@@](O)(C(=O)CO)C[C@@H]3O[C@H]1C[C@H](N)[C@H](O)[C@H](C)O1` [DOXORUBICIN]: the pIC50 was 5.17 with DU-145 [1], 4.96 in the experiment on HeLa and 5.08 in the experiment with A549.
Take `COc1ccc([C@@H]2[C@H](COC(=O)c3ccccc3)OC(=O)N2c2ccc(N3CCOCC3)c(F)c2)cc1`: the pIC50 was 4.16 with MCF7, 4.51 in the experiment on DU-145 [1], 4.72 with HeLa and 4.61 in the experiment with A549.

These data come from ChEMBL document CHEMBL3259809, “Oxazolidinone derivatives: cytoxazone-linezolid hybrids induces apoptosis and senescence in DU145 prostate cancer cells” (Eur J Med Chem, 2014).
